# Tests used:
# KDR = KDR (Homo sapiens, UniProt P35968); assay: Kinase activity screening; assay type: biochemical; details: FX-9 at 2.5 μM, ATP at Km (90 μM)
# Method in brief: (§1)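 Radiometric substrate-phosphorylation screen covering a panel of 58 human kinases run by a contract service. […] Activity is given as a percentage of mean activity in positive control samples (100%). Values <30% were scored strong hits, 30–70% partial hits and >70% no hit.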
# EphA5 = EphA5 (Homo sapiens, UniProt P54756); assay: Kinase activity screening; assay type: biochemical; details: FX-9 at 2.5 μM, ATP at Km (10 μM)
# Method in brief: as §1
# mTOR = mTOR (Homo sapiens, UniProt P42345); assay: Kinase activity screening; assay type: biochemical; details: FX-9 at 2.5 μM, ATP at Km (70 μM)
# Method in brief: (§2)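 Radiometric kinase-panel screen of 58 human kinases, measuring substrate phosphorylation. […] Activity is given as % of the mean positive-control kinase activity (100%). Below 30% counts as a strong hit, 30–70% as a partial hit, and above 70% as no hit.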
# MEK1 = MEK1 (Homo sapiens, UniProt Q02750); assay: Kinase activity screening; assay type: biochemical; details: FX-9 at 2.5 μM, ATP at Km (10 μM)
# MEK1, sequence (Q02750 whole entry): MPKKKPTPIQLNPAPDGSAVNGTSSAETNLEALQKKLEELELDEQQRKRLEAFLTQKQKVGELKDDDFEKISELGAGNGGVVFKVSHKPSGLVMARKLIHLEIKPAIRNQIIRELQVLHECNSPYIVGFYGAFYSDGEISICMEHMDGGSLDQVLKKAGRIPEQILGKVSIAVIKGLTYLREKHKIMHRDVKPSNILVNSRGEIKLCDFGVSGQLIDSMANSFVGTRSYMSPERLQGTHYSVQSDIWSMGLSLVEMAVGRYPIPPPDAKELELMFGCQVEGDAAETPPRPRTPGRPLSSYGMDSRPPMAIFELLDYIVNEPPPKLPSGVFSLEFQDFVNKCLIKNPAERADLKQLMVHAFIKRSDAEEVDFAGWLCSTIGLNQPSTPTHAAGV
# Method in brief: as §1
# PI3 Kinase (p110b/p85a) = PI3 Kinase (p110b/p85a) (Homo sapiens, UniProt P42338); assay: Kinase activity screening; assay type: biochemical; details: FX-9 at 2.5 μM, ATP at Km (200 μM)
# Method in brief: as §1
# pSTAT3 = assay: Western blot, SEM cells; assay type: cell-based, human; details: 2.5 μM or 5.0 μM, 48 h
# Method in brief: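 SEM or RS4;11 cells took DMSO, 2.5 or 5.0 μM test compound for 48 h. Cells (1–5×10^6) were lysed in RIPA buffer with sonication, run on SDS gels, blotted to PVDF and imaged by near-infrared fluorescence. Bands were normalised to GAPDH, and the phospho/total protein ratio was set relative to DMSO control (=1).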
# IKKα = IKKα (Homo sapiens, UniProt O15111); assay: Kinase activity screening; assay type: biochemical; details: FX-9 at 2.5 μM, ATP at Km (10 μM)
# Method in brief: as §1
# CDK6/cyclinD3 = CDK6/cyclinD3 (Homo sapiens, UniProt Q00534); assay: Kinase activity screening; assay type: biochemical; details: FX-9 at 2.5 μM, ATP at Km (200 μM)
# CDK6/cyclinD3, sequence (Q00534 whole entry): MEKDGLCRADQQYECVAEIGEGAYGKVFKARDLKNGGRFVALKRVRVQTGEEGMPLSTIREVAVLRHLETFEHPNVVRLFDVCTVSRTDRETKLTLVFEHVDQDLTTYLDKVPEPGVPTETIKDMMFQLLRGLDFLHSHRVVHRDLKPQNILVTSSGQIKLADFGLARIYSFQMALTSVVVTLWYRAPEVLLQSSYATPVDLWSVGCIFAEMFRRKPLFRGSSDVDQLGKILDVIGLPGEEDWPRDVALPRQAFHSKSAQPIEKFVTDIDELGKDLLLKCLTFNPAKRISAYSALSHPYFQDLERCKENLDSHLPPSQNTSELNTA
# CDK6/cyclinD3, sequence (P30281 whole entry partner): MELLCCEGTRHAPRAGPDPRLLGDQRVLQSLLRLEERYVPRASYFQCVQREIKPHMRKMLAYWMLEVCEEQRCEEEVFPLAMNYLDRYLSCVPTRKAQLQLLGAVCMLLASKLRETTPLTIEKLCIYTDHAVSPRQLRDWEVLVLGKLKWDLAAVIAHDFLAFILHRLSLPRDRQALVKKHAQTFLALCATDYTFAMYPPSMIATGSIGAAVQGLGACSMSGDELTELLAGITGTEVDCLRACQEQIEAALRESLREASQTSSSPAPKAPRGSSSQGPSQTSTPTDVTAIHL
# Method in brief: as §1
# PI3 Kinase (p120g) = PI3 Kinase (p120g) (Homo sapiens, UniProt P48736); assay: Kinase activity screening; assay type: biochemical; details: FX-9 at 2.5 μM, ATP at Km (100 μM)
# Method in brief: as §1
# PKCα = PKCα (Homo sapiens, UniProt P17252); assay: Kinase activity screening; assay type: biochemical; details: FX-9 at 2.5 μM, ATP at Km (45 μM)
# Method in brief: as §1
# PRAK = PRAK (Homo sapiens, UniProt Q8IW41); assay: Kinase activity screening; assay type: biochemical; details: FX-9 at 2.5 μM, ATP at Km (15 μM)
# PRAK, sequence (Q8IW41 whole entry): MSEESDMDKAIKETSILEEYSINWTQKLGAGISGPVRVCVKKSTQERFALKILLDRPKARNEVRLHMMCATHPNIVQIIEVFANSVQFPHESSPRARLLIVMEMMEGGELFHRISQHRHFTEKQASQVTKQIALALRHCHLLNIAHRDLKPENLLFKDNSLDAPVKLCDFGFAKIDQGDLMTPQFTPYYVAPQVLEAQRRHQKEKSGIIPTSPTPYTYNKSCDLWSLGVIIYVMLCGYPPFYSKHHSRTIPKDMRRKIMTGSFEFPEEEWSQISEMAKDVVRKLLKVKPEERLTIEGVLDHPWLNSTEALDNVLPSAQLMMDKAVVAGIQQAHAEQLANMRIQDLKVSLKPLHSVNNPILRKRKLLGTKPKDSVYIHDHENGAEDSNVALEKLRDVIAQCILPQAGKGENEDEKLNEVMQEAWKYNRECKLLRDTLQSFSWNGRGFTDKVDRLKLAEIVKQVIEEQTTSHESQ
# Method in brief: as §2
# MLK1 = MLK1 (Homo sapiens, UniProt P80192); assay: Kinase activity screening; assay type: biochemical; details: FX-9 at 2.5 μM, ATP at Km (45 μM)
# Method in brief: as §1
# Aurora-A = Aurora-A (Homo sapiens, UniProt O14965); assay: Kinase activity screening; assay type: biochemical; details: FX-9 at 2.5 μM, ATP at Km (15 μM)
# Aurora-A, sequence (O14965 whole entry): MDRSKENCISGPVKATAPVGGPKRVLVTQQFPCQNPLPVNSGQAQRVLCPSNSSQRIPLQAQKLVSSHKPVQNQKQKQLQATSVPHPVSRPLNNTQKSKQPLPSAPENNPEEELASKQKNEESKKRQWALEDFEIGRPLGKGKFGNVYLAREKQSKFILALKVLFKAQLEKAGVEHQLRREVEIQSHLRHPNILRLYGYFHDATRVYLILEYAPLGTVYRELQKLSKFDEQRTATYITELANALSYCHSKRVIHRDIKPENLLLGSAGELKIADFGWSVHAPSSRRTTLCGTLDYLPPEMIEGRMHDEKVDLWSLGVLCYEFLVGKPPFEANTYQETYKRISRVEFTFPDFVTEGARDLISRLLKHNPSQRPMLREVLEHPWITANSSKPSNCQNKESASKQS
# Method in brief: as §1
# Rsk1 = Rsk1 (Homo sapiens, UniProt Q15418); assay: Kinase activity screening; assay type: biochemical; details: FX-9 at 2.5 μM, ATP at Km (45 μM)
# Rsk1, sequence (Q15418 whole entry): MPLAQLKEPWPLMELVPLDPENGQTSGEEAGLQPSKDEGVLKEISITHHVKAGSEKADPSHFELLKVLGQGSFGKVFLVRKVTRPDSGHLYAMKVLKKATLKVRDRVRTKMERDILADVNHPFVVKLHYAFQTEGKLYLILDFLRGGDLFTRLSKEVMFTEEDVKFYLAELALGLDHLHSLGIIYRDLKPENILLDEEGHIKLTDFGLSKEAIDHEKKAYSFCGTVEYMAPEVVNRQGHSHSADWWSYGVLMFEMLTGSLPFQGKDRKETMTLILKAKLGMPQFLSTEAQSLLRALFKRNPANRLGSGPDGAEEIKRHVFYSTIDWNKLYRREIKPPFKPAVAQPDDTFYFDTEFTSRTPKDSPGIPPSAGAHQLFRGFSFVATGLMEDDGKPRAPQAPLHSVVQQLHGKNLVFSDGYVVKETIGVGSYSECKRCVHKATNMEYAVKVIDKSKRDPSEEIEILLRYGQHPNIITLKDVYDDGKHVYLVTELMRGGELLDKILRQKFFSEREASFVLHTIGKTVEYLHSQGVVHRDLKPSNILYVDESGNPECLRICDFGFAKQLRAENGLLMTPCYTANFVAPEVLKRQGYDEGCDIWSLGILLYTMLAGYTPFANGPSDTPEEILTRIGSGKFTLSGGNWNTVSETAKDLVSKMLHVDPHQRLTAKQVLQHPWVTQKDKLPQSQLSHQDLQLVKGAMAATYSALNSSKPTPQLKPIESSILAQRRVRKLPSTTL
# Method in brief: as §2
# SEM cells = assay: WST-1 metabolic activity assay; assay type: cell-based; details: Homo sapiens, 72 h, read-out: metabolic activity
# Method in brief: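 Test compound came from a 10 mM DMSO stock. Cells were seeded at 5×10^4/well in triplicate with 5 or 10 μM final compound; controls got matched DMSO. After 72 h at 37°C, 5% CO2, WST-1 was added for a further 3 h. Absorbance was read at 450 nm (reference 620 nm), and metabolic activity given as % of DMSO control.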
# Abl = Abl (Homo sapiens, UniProt P00519); assay: Kinase activity screening; assay type: biochemical; details: FX-9 at 2.5 μM, ATP at Km (45 μM)
# Method in brief: as §1
# RS4;11 cells = assay: Cell morphology, May Grünwald Giemsa staining; assay type: cell-based, human; details: 48 h
# PDGFRβ = PDGFRβ (Homo sapiens, UniProt P09619); assay: Kinase activity screening; assay type: biochemical; details: FX-9 at 2.5 μM, ATP at Km (200 μM)
# Method in brief: as §1
# EphB4 = EphB4 (Homo sapiens, UniProt P54760); assay: Kinase activity screening; assay type: biochemical; details: FX-9 at 2.5 μM, ATP at Km (10 μM)
# EphB4, sequence (P54760 16-987): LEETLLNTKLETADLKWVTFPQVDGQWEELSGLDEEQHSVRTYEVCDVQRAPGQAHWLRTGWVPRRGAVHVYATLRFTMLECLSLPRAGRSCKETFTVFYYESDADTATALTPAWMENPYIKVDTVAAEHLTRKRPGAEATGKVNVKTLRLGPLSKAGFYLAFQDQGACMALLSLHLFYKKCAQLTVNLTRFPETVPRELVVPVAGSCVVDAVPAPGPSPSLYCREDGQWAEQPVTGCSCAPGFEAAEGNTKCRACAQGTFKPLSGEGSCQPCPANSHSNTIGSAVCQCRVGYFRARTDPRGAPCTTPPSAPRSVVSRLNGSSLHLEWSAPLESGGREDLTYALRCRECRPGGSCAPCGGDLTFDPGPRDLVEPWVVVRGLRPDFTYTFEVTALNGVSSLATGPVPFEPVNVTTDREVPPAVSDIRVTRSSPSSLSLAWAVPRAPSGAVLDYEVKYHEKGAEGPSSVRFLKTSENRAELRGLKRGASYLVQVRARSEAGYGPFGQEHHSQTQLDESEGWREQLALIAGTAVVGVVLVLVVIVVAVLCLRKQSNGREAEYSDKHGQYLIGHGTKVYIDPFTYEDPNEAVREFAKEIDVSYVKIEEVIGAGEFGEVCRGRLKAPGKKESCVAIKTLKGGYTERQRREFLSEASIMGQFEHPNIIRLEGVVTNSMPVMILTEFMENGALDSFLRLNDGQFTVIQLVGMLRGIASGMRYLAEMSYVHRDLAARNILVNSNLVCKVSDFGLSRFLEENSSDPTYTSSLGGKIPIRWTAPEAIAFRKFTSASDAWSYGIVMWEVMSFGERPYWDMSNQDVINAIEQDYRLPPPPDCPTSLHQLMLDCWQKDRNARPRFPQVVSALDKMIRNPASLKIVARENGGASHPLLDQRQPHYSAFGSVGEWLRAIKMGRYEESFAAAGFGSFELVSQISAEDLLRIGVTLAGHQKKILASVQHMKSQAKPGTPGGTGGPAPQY
# Method in brief: as §1
# CDK9/cyclin T1 = CDK9/cyclin T1 (Homo sapiens, UniProt P50750); assay: Kinase activity screening; assay type: biochemical; details: FX-9 at 2.5 μM, ATP at Km (45 μM)
# CDK9/cyclin T1, sequence (P50750 whole entry): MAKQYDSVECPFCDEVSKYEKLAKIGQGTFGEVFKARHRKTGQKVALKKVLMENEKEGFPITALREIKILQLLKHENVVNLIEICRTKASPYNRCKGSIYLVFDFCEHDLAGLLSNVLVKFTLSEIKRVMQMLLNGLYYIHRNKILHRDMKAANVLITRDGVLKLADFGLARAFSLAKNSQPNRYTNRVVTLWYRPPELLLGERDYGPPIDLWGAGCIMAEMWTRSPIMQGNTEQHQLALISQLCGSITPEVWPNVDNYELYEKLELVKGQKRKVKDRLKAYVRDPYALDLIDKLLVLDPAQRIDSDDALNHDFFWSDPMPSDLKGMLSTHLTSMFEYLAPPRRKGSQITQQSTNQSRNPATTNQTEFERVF
# CDK9/cyclin T1, sequence (O60563 whole entry partner): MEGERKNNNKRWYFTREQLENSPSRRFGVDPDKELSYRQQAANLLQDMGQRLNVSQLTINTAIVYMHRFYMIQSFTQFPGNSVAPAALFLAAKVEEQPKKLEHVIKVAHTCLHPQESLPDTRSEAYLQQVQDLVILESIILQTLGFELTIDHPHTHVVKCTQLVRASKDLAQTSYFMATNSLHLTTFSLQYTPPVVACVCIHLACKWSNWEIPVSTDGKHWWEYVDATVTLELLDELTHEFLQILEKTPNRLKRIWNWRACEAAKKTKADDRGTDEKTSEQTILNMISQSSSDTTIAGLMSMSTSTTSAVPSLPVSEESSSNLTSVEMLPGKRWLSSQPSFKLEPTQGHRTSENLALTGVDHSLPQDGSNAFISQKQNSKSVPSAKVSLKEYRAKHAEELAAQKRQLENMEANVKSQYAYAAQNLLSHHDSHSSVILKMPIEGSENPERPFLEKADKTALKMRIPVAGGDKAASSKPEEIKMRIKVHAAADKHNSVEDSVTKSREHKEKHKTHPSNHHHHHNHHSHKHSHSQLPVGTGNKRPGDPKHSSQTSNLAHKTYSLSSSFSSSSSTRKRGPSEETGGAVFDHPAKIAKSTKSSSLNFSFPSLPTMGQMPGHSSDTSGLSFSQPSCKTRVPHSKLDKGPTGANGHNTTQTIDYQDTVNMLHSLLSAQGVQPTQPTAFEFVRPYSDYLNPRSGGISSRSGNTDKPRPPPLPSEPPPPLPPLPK
# Method in brief: as §1
structure (smiles),measurement,setting,value
"Cc1ccc(-c2cc3ccccc3c(N)n2)cc1 [FX-9, 3-(p-Tolyl)isoquinolin-1-amine]",Kinase activity (% control),KDR,83 % control
same,Kinase activity (% control),EphA5,98 % control
same,Kinase activity (% control),mTOR,100 % control
same,Kinase activity (% control),MEK1,90 % control
same,Kinase activity (% control),PI3 Kinase (p110b/p85a),97 % control
same,pSTAT3 level (western blot),pSTAT3,reduced
same,Kinase activity (% control),IKKα,91 % control
same,Kinase activity (% control),CDK6/cyclinD3,103 % control
same,Kinase activity (% control),PI3 Kinase (p120g),98 % control
same,Kinase activity (% control),PKCα,99 % control
same,Kinase activity (% control),PRAK,79 % control
same,Kinase activity (% control),MLK1,84 % control
same,Kinase activity (% control),Aurora-A,92 % control
same,Kinase activity (% control),Rsk1,95 % control
same,activity at 5 µM,SEM cells,1.2%
same,activity at 10 µM,SEM cells,0.6%
same,Kinase activity (% control),Abl,96 % control
same,cellular morphology (light microscopy),"RS4;11 cells; RS4;11, 1.0 μM",increased amount of vacuoles and karyopyknosis
same,cellular morphology (light microscopy),"RS4;11 cells; RS4;11, 2.5 μM","Extensive cytoplasmic vacuolization, karyopyknosis, and karyolysis"
same,Kinase activity (% control),PDGFRβ,99 % control
same,Kinase activity (% control),EphB4,83 % control
same,Kinase activity (% control),CDK9/cyclin T1,86 % control

# — article PMC6720533 (Biomolecules & Therapeutics, 2019)
